Laboratory results taken from ChEMBL document CHEMBL4425193 (Bioorg Med Chem, 2016).
The source made the active and inactive calls. The rule behind the calls is not given here. Positions of bridges follow the written chain, without caps; N, C: chain ends. Non-standard residues stand in square brackets, D forms with d. Residues, ends and D or L forms follow the SMILES beside them. Chains are numbered I, II in the order given. ξ: configuration not given here. Gly(N-piperonyl) = O=C(O)CNCc1ccc2c(c1)OCO2; N(4-MeOBn)Gly = COc1ccc(CNCC(=O)O)cc1; Nrpe = C[C@@H](NCC(=O)O)c1ccccc1; Nlys = NCCCCNCC(=O)O; ξK = NCCCCC(N)C(=O)O

How the values were obtained:
HCC4017 [1] = assay: Cytotoxicity against human HCC4017 cells after 1 day by MTS assay; assay type: functional, cell-based; details: HCC4017, 24 h
HCC4017 [2] = assay: Cytotoxicity against human HCC4017 cells at 30 uM after 1 day by MTS assay
[3] = Displacement of FITC-labeled PPS1D1 from lipid phosphatidylserine assessed as remaining fluorescence at 1 uM incubated for 1 hr by ELISA-like competitive binding assay
Method in brief: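 Lipid PS in hexane (10 μg/ml) was coated into wells and dried at room temperature. Wells were blocked with 1% BSA/PBS for 1 h, then saturated with 200 nM FITC-PPS1D1 in blocking buffer for 1 h at room temperature and washed. Competitor at 1 μM was added for 1 h. After PBS washes, remaining fluorescence was read at 520 nm.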

HCC4017 [4] = assay: Cytotoxicity against human HCC4017 cells at 30 uM after 1 day by MTS assay; assay type: functional, cell-based
Method in brief: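 HCC4017 cells were plated in 96-well format. On the second day compound was added in RPMI/10% FBS with 3% BSA, and each concentration was run in triplicate. MTS reagent was added on day 3 and absorbance was read at 490 nm. The absorbance values at the 30 μM treatment were taken for this readout.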

NCI-H460 = assay: Cytotoxicity against human H460 cells after 1 day by MTS assay; assay type: functional, cell-based; details: NCI-H460, 24 h
HCC4017 [5] = assay: Cytotoxicity against human HCC4017 cells at 0.1 to 100 uM after 1 day by MTS assay; assay type: functional, cell-based
Method in brief: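 HCC4017 lung cancer cells were seeded in clear-bottom 96-well plates. On day 2 they were exposed to compound in RPMI with 10% FBS containing 3% BSA, at eight graded concentrations from 0.1 μM to 100 μM, each in triplicate. On day 3 MTS reagent was added and absorbance was read at 490 nm.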

SMILES	IC50 (HCC4017 [1]) [µM]	Activity (HCC4017 [2])	inhibition [3]	Activity (HCC4017 [4])	IC50 (NCI-H460) [µM]	Activity (HCC4017 [5])
COc1ccc(CN(CC(=O)N(CCCCN)CC(=O)N[C@@H](CCCCN)C(=O)N[C@H](CCCCN)C(=O)N[C@@H](CCSC)C(=O)NCCCCC(NC(=O)[C@H](CCSC)NC(=O)[C@@H](CCCCN)NC(=O)[C@H](CCCCN)NC(=O)CN(CCCCN)C(=O)CN(Cc2ccc(OC)cc2)C(=O)CN(C(=O)CN(Cc2ccc3c(c2)OCO3)C(=O)CN[C@H](C)c2ccccc2)[C@H](C)c2ccccc2)C(N)=O)C(=O)CN(C(=O)CN(Cc2ccc3c(c2)OCO3)C(=O)CN[C@H](C)c2ccccc2)[C@H](C)c2ccccc2)cc1 (stereo partly drawn)	5 to 10	Active	Active	Active	5 to 10	Active
CSCC[C@H](NC(=O)[C@@H](CCCCN)NC(=O)[C@@H](N)CCCCN)C(=O)NCCCCC(NC(=O)[C@H](CCSC)NC(=O)[C@@H](CCCCN)NC(=O)[C@@H](N)CCCCN)C(N)=O (stereo partly drawn)			inactive			inactive
CSCC[C@H](NC(=O)[C@@H](CCCCN)NC(=O)[C@H](CCCCN)NC(=O)CN(CCCCN)C(=O)CN(C)C(=O)CN(C(=O)CN(Cc1ccc2c(c1)OCO2)C(=O)CN[C@H](C)c1ccccc1)[C@H](C)c1ccccc1)C(=O)NCCCCC(NC(=O)[C@H](CCSC)NC(=O)[C@@H](CCCCN)NC(=O)[C@H](CCCCN)NC(=O)CN(CCCCN)C(=O)CN(C)C(=O)CN(C(=O)CN(Cc1ccc2c(c1)OCO2)C(=O)CN[C@H](C)c1ccccc1)[C@H](C)c1ccccc1)C(N)=O (stereo partly drawn)		inactive	inactive	inactive		
COc1ccc(CN(CC(=O)N(CCCCN)CC(=O)N[C@@H](CCCCN)C(=O)N[C@H](CCCCN)C(=O)N[C@@H](CCSC)C(=O)NCCCCC(NC(=O)[C@H](CCSC)NC(=O)[C@@H](CCCCN)NC(=O)[C@H](CCCCN)NC(=O)CN(CCCCN)C(=O)CN(Cc2ccc(OC)cc2)C(=O)CN(C(=O)CNCc2ccc3c(c2)OCO3)[C@H](C)c2ccccc2)C(N)=O)C(=O)CN(C(=O)CNCc2ccc3c(c2)OCO3)[C@H](C)c2ccccc2)cc1 (stereo partly drawn)			inactive			inactive
C=CCNCC(=O)N(CCOC)CC(=O)N(CC=C)CC(=O)N(CCOC)CC(=O)N(CC=C)CC(=O)NCC(=O)N[C@H](CCCCN)C(=O)N[C@@H](CCSC)C(=O)NCCCCC(NC(=O)[C@H](CCSC)NC(=O)[C@@H](CCCCN)NC(=O)CNC(=O)CN(CC=C)C(=O)CN(CCOC)C(=O)CN(CC=C)C(=O)CN(CCOC)C(=O)CNCC=C)C(N)=O (stereo partly drawn)		inactive	inactive	inactive		inactive
COc1ccc(CN(CC(=O)N(CCCCN)CC(=O)N[C@@H](CCCCN)C(=O)N[C@H](CCCCN)C(=O)N[C@@H](CCSC)C(=O)NCCCCC(NC(=O)[C@H](CCSC)NC(=O)[C@@H](CCCCN)NC(=O)[C@H](CCCCN)NC(=O)CN(CCCCN)C(=O)CN(Cc2ccc(OC)cc2)C(=O)CN(C)C(=O)CN(Cc2ccc3c(c2)OCO3)C(=O)CN[C@H](C)c2ccccc2)C(N)=O)C(=O)CN(C)C(=O)CN(Cc2ccc3c(c2)OCO3)C(=O)CN[C@H](C)c2ccccc2)cc1 (stereo partly drawn)		inactive	inactive	inactive		
COc1ccc(CN(CC(=O)N(CCCCN)CC(=O)N[C@@H](CCCCN)C(=O)N[C@@H](C)C(=O)N[C@@H](CCSC)C(=O)NCCCCC(NC(=O)[C@H](CCSC)NC(=O)[C@H](C)NC(=O)[C@H](CCCCN)NC(=O)CN(CCCCN)C(=O)CN(Cc2ccc(OC)cc2)C(=O)CN(C(=O)CN(Cc2ccc3c(c2)OCO3)C(=O)CN[C@H](C)c2ccccc2)[C@H](C)c2ccccc2)C(N)=O)C(=O)CN(C(=O)CN(Cc2ccc3c(c2)OCO3)C(=O)CN[C@H](C)c2ccccc2)[C@H](C)c2ccccc2)cc1 (stereo partly drawn) (I: H-[Nrpe][Gly(N-piperonyl)][Nrpe][N(4-MeOBn)Gly][Nlys]KAM[ξK]-NH2 / II: H-[Nrpe][Gly(N-piperonyl)][Nrpe][N(4-MeOBn)Gly][Nlys]KAM; amide I:9-II:C)		inactive	inactive	inactive		
COc1ccc(CNCC(=O)N(CCCCN)CC(=O)N[C@@H](CCCCN)C(=O)N[C@H](CCCCN)C(=O)N[C@@H](CCSC)C(=O)NCCCCC(NC(=O)[C@H](CCSC)NC(=O)[C@@H](CCCCN)NC(=O)[C@H](CCCCN)NC(=O)CN(CCCCN)C(=O)CNCc2ccc(OC)cc2)C(N)=O)cc1 (stereo partly drawn)			inactive			inactive
COc1ccc(CN(CC(=O)N(CCCCN)CC(=O)N[C@@H](CCCCN)C(=O)N[C@H](CCCCN)C(=O)N[C@@H](CCSC)C(=O)NCCCCC(NC(=O)[C@H](CCSC)NC(=O)[C@@H](CCCCN)NC(=O)[C@H](CCCCN)NC(=O)CN(CCCCN)C(=O)CN(Cc2ccc(OC)cc2)C(=O)CN[C@H](C)c2ccccc2)C(N)=O)C(=O)CN[C@H](C)c2ccccc2)cc1 (stereo partly drawn)			inactive			inactive
COc1ccc(CN(CC(=O)N(CCCCN)CC(=O)N[C@@H](CCCCN)C(=O)N[C@H](CCCCN)C(=O)N[C@@H](C)C(=O)NCCCCC(NC(=O)[C@H](C)NC(=O)[C@@H](CCCCN)NC(=O)[C@H](CCCCN)NC(=O)CN(CCCCN)C(=O)CN(Cc2ccc(OC)cc2)C(=O)CN(C(=O)CN(Cc2ccc3c(c2)OCO3)C(=O)CN[C@H](C)c2ccccc2)[C@H](C)c2ccccc2)C(N)=O)C(=O)CN(C(=O)CN(Cc2ccc3c(c2)OCO3)C(=O)CN[C@H](C)c2ccccc2)[C@H](C)c2ccccc2)cc1 (stereo partly drawn)		Active		Active		
COCCN(CC(=O)N[C@@H](CCCCN)C(=O)N[C@H](CCCCN)C(=O)N[C@@H](CCSC)C(=O)NCCCCC(NC(=O)[C@H](CCSC)NC(=O)[C@@H](CCCCN)NC(=O)[C@H](CCCCN)NC(=O)CN(CCOC)C(=O)CN(Cc1ccc(OC)cc1)C(=O)CN(C(=O)CN(Cc1ccc2c(c1)OCO2)C(=O)CN[C@H](C)c1ccccc1)[C@H](C)c1ccccc1)C(N)=O)C(=O)CN(Cc1ccc(OC)cc1)C(=O)CN(C(=O)CN(Cc1ccc2c(c1)OCO2)C(=O)CN[C@H](C)c1ccccc1)[C@H](C)c1ccccc1 (stereo partly drawn)						Active
C=CCN(CC(=O)N[C@@H](CCCCN)C(=O)N[C@H](CCCCN)C(=O)N[C@@H](CCSC)C(=O)NCCCCC(NC(=O)[C@H](CCSC)NC(=O)[C@@H](CCCCN)NC(=O)[C@H](CCCCN)NC(=O)CN(CC=C)C(=O)CN(Cc1ccc(OC)cc1)C(=O)CN(C(=O)CN(Cc1ccc2c(c1)OCO2)C(=O)CN[C@H](C)c1ccccc1)[C@H](C)c1ccccc1)C(N)=O)C(=O)CN(Cc1ccc(OC)cc1)C(=O)CN(C(=O)CN(Cc1ccc2c(c1)OCO2)C(=O)CN[C@H](C)c1ccccc1)[C@H](C)c1ccccc1 (stereo partly drawn)						Active
CSCC[C@H](NC(=O)[C@@H](CCCCN)NC(=O)[C@H](CCCCN)NC(=O)CNCCCCN)C(=O)NCCCCC(NC(=O)[C@H](CCSC)NC(=O)[C@@H](CCCCN)NC(=O)[C@H](CCCCN)NC(=O)CNCCCCN)C(N)=O (stereo partly drawn)			inactive			inactive
